The source made the active and inactive calls. No cut-off for these calls is given here.
Assays:
[1] = Antifilarial activity against Brugia malayi microfilariae isolated from peritoneal cavity of infected Meriones unguiculatus assessed as loss of motility at 500 uM incubated for 48 hrs by microscopy; format: functional
How it was run: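 Jird peritoneal Mf washed in RPMI 1640 with gentamycin, penicillin and streptomycin, then held 1 h at 37°C on dishes to remove exudate cells. About 300 Mf in 0.9% saline exposed to compound with shaking at 37°C, 30 min, 150 rpm. 100 Mf per well, in triplicate, then 48 h at 37°C in 5% CO2 in RPMI. Stocks were 2 mM in DMSO; vehicle control 1% DMSO. Motility scored by microscopy; mean ± SEM % loss of motility.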

[2] = tested on: Brugia malayi; assay: Induction of apoptosis in Brugia malayi microfilariae isolated from peritoneal cavity of infected Meriones unguiculatus after 48 hrs by acridine orange/ethidium bromide dual staining based epifluorescence microscopy; format: functional
How it was run: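 Mf, control or treated for 48 h, washed and resuspended in cold PBS. Dye mix of 100 µg/mL AO and 100 µg/mL EB in PBS added. Viewed by epifluorescence microscopy with 480/30 nm excitation; green nuclei scored as live, orange/red as apoptotic or dead. Staurosporine was the positive control and untreated Mf the negative control.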

[3] = Cytotoxicity against human PBMC after 48 hrs by trypan blue exclusion assay; format: toxicity, cell-based; details: PBMC (peripheral blood mononuclear cells), read-out: LD50
How it was run: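 Human PBMCs came from healthy donors' venous blood by histopaque-1077 density separation. Cells were washed in RPMI 1640 with 2 mM L-glutamine and resuspended in RPMI with 10% FBS at 1x10^5 cells/ml. Trypan blue exclusion followed the procedure adapted from the microfilarial motility assay. LD50 was taken as the dose giving 50% cytotoxicity.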

[4] = Antifilarial activity against Brugia malayi microfilariae isolated from peritoneal cavity of infected Meriones unguiculatus assessed as loss of motility incubated for 48 hrs by microscopy; format: functional
How it was run: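 Jird peritoneal Mf cleaned of exudate cells by 1 h adherence at 37°C. Exposed to compound over 1–100 µM final with shaking at 37°C, 30 min, 150 rpm in 0.9% saline. Washed, plated at 100 Mf per well in RPMI, triplicate wells, then 48 h at 37°C in 5% CO2. Vehicle control 1% DMSO. Loss of motility read by microscopy; experiment repeated three times; IC50 calculated.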

SMILES | Activity [1] [%] | Activity [2] | CC50 at 48 h [3] [µM] | IC50 [4] [µM]
Cc1ccc(S(=O)(=O)Nc2ccc(C(=O)/C=C/c3ccc(Cl)cc3)cc2)cc1 | 1.58 |  |  | 
Cc1ccc(/C=C/C(=O)c2ccc(NS(=O)(=O)c3ccccc3)cc2)cc1 | 6.34 |  |  | 
Cc1ccc(/C=C/C(=O)c2ccc(NS(=O)(=O)c3ccc(C)cc3)cc2)cc1 | 100 | Active | 140 | 8.2
O=C(/C=C/c1ccc([N+](=O)[O-])cc1)c1ccc(NS(=O)(=O)c2ccccc2)cc1 | 100 | Active |  | 
COc1ccc(/C=C/C(=O)c2ccc(NS(=O)(=O)c3ccccc3)cc2)cc1 | 1.81 |  |  | 
O=C(/C=C/c1ccc(O)cc1)c1ccc(NS(=O)(=O)c2ccccc2)cc1 | 5.2 |  |  | 
O=C(/C=C/c1ccccc1Br)c1ccc(NS(=O)(=O)c2ccccc2)cc1 | 13.4 |  |  | 
Cc1ccc(S(=O)(=O)Nc2ccc(C(=O)/C=C/c3cccc(Br)c3)cc2)cc1 | 100 | Active | 80 | 15
COc1ccc(/C=C/C(=O)c2ccc(NS(C)(=O)=O)cc2)cc1 | 100 | Active | 194 | 60
O=C(/C=C/c1ccc(Br)cc1)c1ccc(NS(=O)(=O)c2ccccc2)cc1 | 100 | Active | 265 | 70
CS(=O)(=O)Nc1ccc(C(=O)/C=C/c2ccc([N+](=O)[O-])cc2)cc1 | 100 | Active | 188 | 4.4
O=C(/C=C/c1ccc(Cl)cc1)c1ccc(NS(=O)(=O)c2ccccc2)cc1 | 100 | Active | 177 | 17
Cc1ccc(S(=O)(=O)Nc2ccc(C(=O)/C=C/c3ccccc3)cc2)cc1 | 100 | Active | 335 | 9.7
O=C(/C=C/c1ccccc1)c1ccc(NS(=O)(=O)c2ccccc2)cc1 | 4.52 |  |  | 
COc1ccc(/C=C/C(=O)c2ccc(NS(=O)(=O)c3ccc(C)cc3)cc2)cc1 | 82.7 |  |  | 
O=C(/C=C/c1ccccc1Cl)c1ccc(NS(=O)(=O)c2ccccc2)cc1 | 33.3 |  |  | 
Cc1ccc(S(=O)(=O)Nc2ccc(C(=O)/C=C/c3ccc(O)cc3)cc2)cc1 | 100 | Active | 270 | 82
Cc1ccc(S(=O)(=O)Nc2ccc(C(=O)/C=C/c3ccccc3Cl)cc2)cc1 | 4.1 |  |  | 
CS(=O)(=O)Nc1ccc(C(=O)/C=C/c2ccccc2)cc1 | 100 | Active | 134 | 32
Cc1ccc(S(=O)(=O)Nc2ccc(C(=O)/C=C/c3ccc(-c4ccccc4)cc3)cc2)cc1 | 6.24 |  |  | 
Cc1ccc(S(=O)(=O)Nc2ccc(C(=O)/C=C/c3ccc(Br)cc3)cc2)cc1 | 100 | Active | 220 | 4.6
O=C(/C=C/c1ccco1)c1ccc(NS(=O)(=O)c2ccccc2)cc1 | 8.11 |  |  | 
Cc1ccc(S(=O)(=O)Nc2ccc(C(=O)/C=C/c3ccccc3Br)cc2)cc1 | 3.04 |  |  | 
O=C(/C=C/c1ccc(F)cc1)c1ccc(NS(=O)(=O)c2ccccc2)cc1 | 100 | Active | 217 | 4.5
CN(C)c1ccc(/C=C/C(=O)c2ccc(NS(=O)(=O)c3ccccc3)cc2)cc1 | 3.75 |  |  | 
Cc1ccc(S(=O)(=O)Nc2ccc(C(=O)/C=C/c3ccc(C(C)C)cc3)cc2)cc1 | 100 | Active | 50 | 20
O=C(/C=C/c1ccc(Br)s1)c1ccc(NS(=O)(=O)c2ccccc2)cc1 | 9 |  |  | 
